Data set [1] addresses T1, 3-hydroxy-3-methylglutaryl-coenzyme A reductase (Rattus norvegicus, UniProt P51639).
T1 sequence (P51639 whole entry): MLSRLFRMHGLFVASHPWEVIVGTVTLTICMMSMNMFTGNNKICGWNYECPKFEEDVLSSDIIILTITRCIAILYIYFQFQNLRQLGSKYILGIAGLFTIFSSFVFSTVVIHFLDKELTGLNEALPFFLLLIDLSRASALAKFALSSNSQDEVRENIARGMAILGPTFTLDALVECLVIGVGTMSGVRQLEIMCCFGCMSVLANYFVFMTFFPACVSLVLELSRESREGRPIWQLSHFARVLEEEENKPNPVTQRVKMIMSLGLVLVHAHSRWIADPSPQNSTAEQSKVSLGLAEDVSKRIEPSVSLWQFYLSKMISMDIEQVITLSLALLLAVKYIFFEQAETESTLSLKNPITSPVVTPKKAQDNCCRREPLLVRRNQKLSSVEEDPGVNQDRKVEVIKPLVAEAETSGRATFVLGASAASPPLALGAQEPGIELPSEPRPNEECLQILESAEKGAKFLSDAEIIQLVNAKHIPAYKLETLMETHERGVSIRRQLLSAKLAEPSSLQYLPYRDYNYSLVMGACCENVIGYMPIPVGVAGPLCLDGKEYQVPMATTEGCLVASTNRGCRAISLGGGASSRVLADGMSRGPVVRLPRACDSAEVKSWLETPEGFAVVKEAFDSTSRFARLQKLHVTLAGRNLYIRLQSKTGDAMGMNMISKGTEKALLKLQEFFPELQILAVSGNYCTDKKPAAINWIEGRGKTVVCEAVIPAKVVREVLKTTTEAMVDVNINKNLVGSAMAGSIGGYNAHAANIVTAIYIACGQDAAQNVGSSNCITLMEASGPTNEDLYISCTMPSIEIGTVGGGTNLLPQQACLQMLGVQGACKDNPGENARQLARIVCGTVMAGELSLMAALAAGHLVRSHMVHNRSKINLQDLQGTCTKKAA
Description: Inhibitory activity against washed rat liver microsomal HMG-CoA reductase (HMGR). The gist of the method:
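Male Wistar rats (100–120 g) on reversed light cycle, killed at 0800 h; washed liver microsomes (10000g then 105000g spins, 4 °C) in buffer A (50 mM K phosphate pH 7.4, 250 mM NaCl, 10 mM EDTA, 1 mM DTT). Enzyme+inhibitor preincubated 10 min 37 °C; NADPH-regenerating system plus [3-14C]HMG-CoA added; HCl stop, lactonization, anion-exchange isolation of [14C]mevalonate, scintillation. Five concentrations, duplicate, ≥2 occasions; pravastatin reference.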
Background: Liver microsomes are a subcellular fraction often used to study metabolism.

Data set [2] is described as follows: Partition coefficient (logD7.4). It is filed as physicochemical. Particulars: octanol/water, pH 7.4. The gist of the method: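 log D by HPLC in n-octanol–water: compound dissolved in pH 7.4 aqueous borax-phosphate buffer saturated with n-octanol, eluted through a column of n-octanol physically bonded to fractionated hyflosuperpel.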
The test system of a further data set is HepG2. As to the kind of experiment: Tested for ability to inhibit the incorporation of [14C]- acetate in to cholesterol in HepG2 cells. It is filed as functional, cell-based. Particulars: Homo sapiens. Put shortly: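 HepG2 cells in MEM + 10% fetal calf serum to 80% confluency, switched to serum-free MEM; inhibitor and sodium [14C]acetate added together, 3 h. Saponified, petroleum ether extract; [14C]cholesterol separated by reverse-phase HPLC and measured by radioactivity flow monitor. At least five concentrations, triplicate, run twice; lovastatin standard.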

The term IC50 denotes the concentration at which inhibition is half-maximal. Read a low IC50 as inhibition by little substance. As a reminder, the logD is lipophilicity at a set pH, counting ionised and neutral species.

The compound `O=C(O)C[C@H](O)C[C@H](O)CCn1c(C(F)(F)F)nc(-c2ccccc2)c1-c1ccc(F)cc1` displayed a 50% inhibitory concentration (IC50) in data set [1] of 31 nM.

On to `CCc1cc(-c2c(-c3ccc(F)cc3)nc(C(C)C)n2/C=C/[C@@H](O)C[C@@H](O)CC(=O)O)cc(CC)c1F`, for which, in data set [1], the half-maximal inhibitory concentration (IC50) is 100 nM.

As for `Cc1cc(-c2nc(C(C)C)n(/C=C/[C@@H](O)C[C@@H](O)CC(=O)O)c2-c2ccc(F)cc2)cc(C)c1Cl`, the figures for the concentration for half-maximal inhibition (IC50) (in data set [1]; in the data set with HepG2) were 2 nM and 0.9 nM, respectively. The log distribution coefficient (logD) in data set [2] was found to be 2.27.

In data set [1], `Cc1ccc(-c2c(-c3ccc(F)cc3)nc(C(F)(F)F)n2CC[C@@H](O)C[C@@H](O)CC(=O)O)cc1` returned an IC50 of 750 nM.

Consider `CC(C)c1nc(-c2ccc(F)cc2)c(-c2cc(Cl)cc(Cl)c2)n1/C=C/[C@@H](O)C[C@@H](O)CC(=O)O`, for which half-maximal inhibition in data set [1] (IC50) was put at 22 nM.

Take `CC(C)c1nc(-c2ccccc2)n(-c2ccc(F)cc2)c1/C=C/[C@@H](O)C[C@@H](O)CC(=O)O`: the half-inhibitory concentration (IC50) in data set [1] worked out at 2.6 nM.

Regarding `O=C(O)C[C@H](O)C[C@H](O)CCn1c(C(F)(F)F)nc(-c2ccc(F)cc2)c1-c1ccccc1`, the IC50 in data set [1] came to 201 nM.

In data set [1], `O=C(O)C[C@H](O)C[C@H](O)CCn1c(C(F)(F)F)nc(-c2cccc(Cl)c2)c1-c1ccc(F)cc1` yielded a half-maximal inhibitory concentration (IC50) of 17 nM.

`CNc1cccc(-c2nc(C(C)C)n(/C=C/[C@@H](O)C[C@@H](O)CC(=O)O)c2-c2ccc(F)cc2)c1` registered a half-maximal inhibitory concentration (IC50) in data set [1] of 3 nM. Further, the pH-dependent lipophilicity (logD) in data set [2] is -0.05.

As for `COc1ccc(-c2c(-c3ccc(F)cc3)nc(C(F)(F)F)n2CC[C@@H](O)C[C@@H](O)CC(=O)O)cc1`, inhibition in data set [1] was half-maximal at 418 nM (IC50).

In data set [1], `O=C(O)C[C@H](O)C[C@H](O)CCn1c(C(F)(F)F)nc(-c2ccc(F)cc2)c1-c1ccc(F)cc1` registered a half-inhibitory concentration (IC50) of 38 nM.

In turn, `CC(C)c1nc(-c2ccc(F)cc2)c(-c2ccc(F)cc2)n1CC[C@@H](O)C[C@@H](O)CC(=O)O` came in with an IC50 in data set [1] of 316 nM.

Take `CN(C)c1nc(-c2ccc(F)cc2)c(-c2ccc(F)cc2)n1/C=C/[C@@H](O)C[C@@H](O)CC(=O)O`: in data set [1], the midpoint of inhibition, the IC50, lay at 9 nM.

`Cc1nc(-c2ccc(F)cc2)c(-c2ccc(F)cc2)n1/C=C/[C@@H](O)C[C@@H](O)CC(=O)O` gave a 50% inhibitory concentration (IC50) in data set [1] above 100 nM.

`CC(C)c1nc(-c2ccc(F)cc2)c(-c2cccc(Cl)c2)n1/C=C/[C@@H](O)C[C@@H](O)CC(=O)O` showed a half-maximal inhibitory concentration (IC50) in data set [1] of 8 nM.

For `CC(C)(C)c1nc(-c2ccc(F)cc2)c(-c2ccc(F)cc2)n1/C=C/[C@@H](O)C[C@@H](O)CC(=O)O`, the 50% inhibitory concentration (IC50) in data set [1] stood at 7 nM.

`Cc1cc(C)cc(-c2c(-c3ccc(F)cc3)nc(C(F)(F)F)n2CC[C@@H](O)C[C@@H](O)CC(=O)O)c1` registered an IC50 in data set [1] of 38 nM.

Turning to `CC(C)c1nc(-c2ccc(F)cc2)c(-c2ccc(F)cc2)n1/C=C/[C@@H](O)C[C@@H](O)CC(=O)O` [listing 1 of 2 here], the IC50 turned out to be 1 nM in data set [1] and 2.5 nM in the data set with HepG2.

The compound `O=C(O)C[C@H](O)C[C@H](O)CCn1c(C(F)(F)F)nc(-c2ccc(C(F)(F)F)cc2)c1-c1ccc(F)cc1` came in with a 50% inhibitory concentration (IC50) in data set [1] of 200 nM.

In turn, `CC(C)c1nc(-c2ccc(F)cc2)c(-c2ccc(F)cc2)n1/C=C/[C@H](O)C[C@@H](O)CC(=O)O` showed an IC50 in data set [1] of 2000 nM.

`Cc1cc(-c2nc(C(F)(F)F)n(CC[C@@H](O)C[C@@H](O)CC(=O)O)c2-c2ccc(F)cc2)cc(C)c1F`: the IC50 in data set [1] came to 32 nM.

As for `CC(C)c1nc(-c2cccnc2)c(-c2ccc(F)cc2)n1/C=C/[C@@H](O)C[C@@H](O)CC(=O)O`, inhibition in data set [1] was half-maximal at 1 nM (IC50). Moreover, in data set [2], the logD is -0.43.

Turning to `CC(C)c1nc(-c2ccc(F)cc2)c(-c2ccc(F)cc2)n1/C=C/[C@H](O)C[C@H](O)CC(=O)O`, it took 700 nM to reach half-maximal inhibition in data set [1] (IC50).

In the case of `Cc1cccc(-c2nc(C(F)(F)F)n(CC[C@@H](O)C[C@@H](O)CC(=O)O)c2-c2ccc(F)cc2)c1`, the IC50 in data set [1] was determined as 29 nM.

In data set [1], `O=C(O)C[C@H](O)C[C@H](O)CCn1c(C(F)(F)F)nc(-c2ccc(F)cc2)c1-c1ccc(C(F)(F)F)cc1` displayed an IC50 above 1000 nM.

`CC(C)c1nc(-c2ccc(F)cc2)c(-c2ccc(F)cc2)n1/C=C/[C@@H](O)C[C@@H](O)CC(=O)O` [listing 2 of 2 here]: the IC50 in data set [1] worked out at 2 nM; with HepG2, 5.3 nM. The logD in data set [2] worked out at 0.72.

Consider `CC(C)c1c(-c2ccc(F)cc2)nc(-c2ccc(F)cc2)n1/C=C/[C@@H](O)C[C@@H](O)CC(=O)O`, for which the 50% inhibitory concentration (IC50) in data set [1] is 1 nM. Besides, the logD in data set [2] stood at 0.83.

Compound `Cc1cc(C)cc(-c2nc(C(F)(F)F)n(CC[C@@H](O)C[C@@H](O)CC(=O)O)c2-c2ccc(F)cc2)c1` gave an IC50 in data set [1] of 24 nM.

Regarding `COc1cccc(-c2c(-c3ccc(F)cc3)nc(C(F)(F)F)n2CC[C@@H](O)C[C@@H](O)CC(=O)O)c1`, the IC50 in data set [1] was 135 nM.

Regarding `Cc1cc(F)ccc1-c1c(-c2ccc(F)cc2)nc(C(C)C)n1/C=C/[C@@H](O)C[C@@H](O)CC(=O)O`, in data set [1], the IC50 is 4 nM. Moreover, in data set [2], the pH-dependent lipophilicity (logD) worked out at 0.86.

As to `O=C(O)C[C@H](O)C[C@H](O)CCn1c(C(F)(F)F)nc(-c2cccs2)c1-c1ccc(F)cc1`, in data set [1], it took 64 nM to reach half-maximal inhibition (IC50).

In the case of `CC(C)c1nc(-c2cccc(S(C)(=O)=O)c2)c(-c2ccc(F)cc2)n1/C=C/[C@@H](O)C[C@@H](O)CC(=O)O`, inhibition in data set [1] was half-maximal at 2 nM (IC50). In addition, in data set [2], the log distribution coefficient (logD) was -0.6.

In turn, `Cc1cc(C)cc(-c2c(-c3ccc(F)cc3)nc(C(C)C)n2/C=C/[C@@H](O)C[C@@H](O)CC(=O)O)c1` had a half-maximal inhibitory concentration (IC50) in data set [1] of 56 nM.

`Cc1ccc(-c2nc(C(F)(F)F)n(CC[C@@H](O)C[C@@H](O)CC(=O)O)c2-c2ccc(F)cc2)cc1`: in data set [1], 43 nM corresponded to half-maximal inhibition (IC50).

Turning to `Cc1cc(-c2c(-c3ccc(F)cc3)nc(C(C)C)n2/C=C/[C@@H](O)C[C@@H](O)CC(=O)O)cc(C)c1F`, in data set [1], the concentration for half-maximal inhibition (IC50) stood at 30 nM.

`Cc1cccc(-c2c(-c3ccc(F)cc3)nc(C(F)(F)F)n2CC[C@@H](O)C[C@@H](O)CC(=O)O)c1` returned a half-maximal inhibitory concentration (IC50) in data set [1] of 74 nM.

In turn, `COc1cccc(-c2nc(C(F)(F)F)n(CC[C@@H](O)C[C@@H](O)CC(=O)O)c2-c2ccc(F)cc2)c1` came in with an IC50 in data set [1] of 20 nM.

`O=C(O)C[C@H](O)C[C@H](O)CCn1c(C(F)(F)F)nc(-c2cccnc2)c1-c1ccc(F)cc1` gave an IC50 in data set [1] of 66 nM.

Turning to `O=C(O)C[C@H](O)C[C@H](O)CCn1c(C(F)(F)F)nc(-c2ccc(F)cc2)c1-c1cccs1`, the IC50 in data set [1] was 215 nM.

Turning to `O=C(O)C[C@H](O)C[C@H](O)/C=C/n1c(C(F)(F)F)nc(-c2ccc(F)cc2)c1-c1ccc(F)cc1`, the half-maximal inhibitory concentration (IC50) was found to be 13 nM in data set [1] and 15.8 nM in the data set with HepG2. In data set [2], this compound returned a logD of 0.73.

`O=C(O)C[C@H](O)C[C@H](O)CCn1c(C(F)(F)F)nc(-c2ccc(F)cc2)c1-c1cccc(Cl)c1` displayed a half-inhibitory concentration (IC50) in data set [1] of 41 nM.

The compound `Cc1cc(-c2c(-c3ccc(F)cc3)nc(C(F)(F)F)n2CC[C@@H](O)C[C@@H](O)CC(=O)O)cc(C)c1F` came in with a half-maximal inhibitory concentration (IC50) in data set [1] of 31 nM.

In data set [1], `O=C(O)C[C@H](O)C[C@H](O)CCn1c(C(F)(F)F)nc(-c2ccc(F)cc2)c1-c1cccnc1` came in with a concentration for half-maximal inhibition (IC50) above 1000 nM.

In turn, `COc1ccc(-c2nc(C(F)(F)F)n(CC[C@@H](O)C[C@@H](O)CC(=O)O)c2-c2ccc(F)cc2)cc1` returned an IC50 in data set [1] of 68 nM.

(Values after ChEMBL document CHEMBL1126904, “Inhibitors of cholesterol biosynthesis. 1. 3,5-Dihydroxy-7-(N-imidazolyl)-6-heptenoates and -heptanoates, a novel series of HMG-CoA reductase inhibitors” (J Med Chem, 1993).)
